Experimental data published in ChEMBL document CHEMBL1147105, “In vitro and in vivo activities of PD 0305970 and PD 0326448, new bacterial gyrase/topoisomerase inhibitors with potent antibacterial activities versus multidrug-resistant gram-positive and fastidious organism groups” (2007).
Values after ≈ are worked out from the molar mass of the structure shown.

Legend:
Enterococcus faecium = assay: Antibacterial activity against VanA-resistant Enterococcus faecium; format: functional
How it was run: (§1)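 Broth microdilution MIC per CLSI guidelines, incubated at 35°C. Cation-adjusted Mueller-Hinton broth for nonfastidious organisms and staphylococci. Streptococci tested in the same broth with 3% lysed horse blood. Anaerobes tested in supplemented Brucella broth inside an anaerobe chamber (5% CO2, 5% H2, 90% N2), read after 48 h. Strains were mainly recent clinical isolates with confirmed identity.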

[1] = tested on: Enterococcus casseliflavus; assay: Antibacterial activity against Enterococcus casseliflavus; format: functional
Listeria monocytogenes = assay: Antibacterial activity against Listeria monocytogenes; format: functional
How it was run: (§2)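 Broth microdilution MIC following CLSI guidelines, in cation-adjusted Mueller-Hinton broth containing 3% lysed horse blood, incubated at 35°C. Clinical isolates with identity confirmed. Reported as MIC range, MIC50 and MIC90.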

Corynebacterium sp. = assay: Antibacterial activity against Corynebacterium sp.; format: functional; how it was run: as §2
Haemophilus influenzae = assay: Antibacterial activity against beta-lactamase positive Haemophilus influenzae; format: functional
How it was run: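 Broth microdilution MIC following CLSI guidelines, in Haemophilus test medium at 35°C.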

Legionella pneumophila = assay: Antibacterial activity against Legionella pneumophila; format: functional
How it was run: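 Broth microdilution MIC per CLSI guidelines, run in buffered yeast extract α-ketoglutarate broth at 35°C and read after 48 h.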

Moraxella catarrhalis = assay: Antibacterial activity against beta-lactamase negative Moraxella catarrhalis; format: functional
Citrobacter koseri = assay: Antibacterial activity against Citrobacter diversus; format: functional
How it was run: (§3)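 Broth microdilution MIC following CLSI guidelines, in cation-adjusted Mueller-Hinton broth, incubated at 35°C. Recent clinical isolates and reference strains, with identity confirmed by automated and standard microbiological methods. Results reported as MIC range, MIC50 and MIC90.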

Klebsiella oxytoca = assay: Antibacterial activity against Klebsiella oxytoca; format: functional; how it was run: as §3
Klebsiella pneumoniae [2] = assay: Antibacterial activity against Klebsiella pneumoniae; format: functional; how it was run: as §3
Klebsiella pneumoniae [3] = assay: Antibacterial activity against beta-lactamase positive Klebsiella pneumoniae; format: functional
How it was run: (§4)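 MIC by CLSI broth microdilution for nonfastidious organisms, in cation-adjusted Mueller-Hinton broth incubated at 35°C.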

Morganella morganii = assay: Antibacterial activity against Morganella morganii; format: functional; how it was run: as §3
Proteus mirabilis = assay: Antibacterial activity against Proteus mirabilis; format: functional; how it was run: as §3
Salmonella typhimurium = assay: Antibacterial activity against Salmonella enterica serovar Typhimurium; format: functional, Salmonella enterica subsp. enterica serovar Typhimurium; how it was run: as §3
Shigella dysenteriae = assay: Antibacterial activity against Shigella dysenteriae; format: functional
Serratia marcescens = assay: Antibacterial activity against Serratia marcescens; format: functional; how it was run: as §3
Acinetobacter sp. = assay: Antibacterial activity against Acinetobacter sp.; format: functional; how it was run: as §3
Pseudomonas aeruginosa = assay: Antibacterial activity against Pseudomonas aeruginosa; format: functional; how it was run: as §3
Actinomyces sp. = assay: Antibacterial activity against Actinomyces sp.; format: functional
Fusobacterium sp. = assay: Antibacterial activity against Fusobacterium sp.; format: functional
How it was run: (§5)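 Anaerobic broth microdilution MIC following CLSI guidelines, in supplemented Brucella broth. Run in an anaerobe chamber under 5% CO2, 5% H2 and 90% N2 at 35°C, and read after 48 h. Reported as MIC range, MIC50 and MIC90.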

[4] = tested on: Peptostreptococcus anaerobius; assay: Antibacterial activity against Peptostreptococcus anaerobius; format: functional; how it was run: as §5
Streptococcus pyogenes = assay: Antibacterial activity against Streptococcus pyogenes; format: functional
How it was run: (§6)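 Broth microdilution MIC following CLSI guidelines, in cation-adjusted Mueller-Hinton broth with 3% lysed horse blood. Plates incubated at 35°C. Clinical isolates and reference strains, with identity confirmed by standard microbiological methods.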

[5] = tested on: Fusobacterium necrophorum; assay: Antibacterial activity against Fusobacterium necrophorum; format: functional; how it was run: as §5
Clostridioides difficile = assay: Antibacterial activity against Clostridium difficile; format: functional; how it was run: as §5
[6] = tested on: Bacteroides thetaiotaomicron; assay: Antibacterial activity against Bacteroides thetaiotaomicron; format: functional; how it was run: as §5
Bacteroides fragilis = assay: Antibacterial activity against Bacteroides fragilis; format: functional; how it was run: as §5
Bacteroides ovatus = assay: Antibacterial activity against Bacteroides ovatus; format: functional; how it was run: as §5
Staphylococcus aureus [7] = assay: Antibacterial activity against oxacillin-susceptible Staphylococcus aureus; format: functional; how it was run: as §4
Staphylococcus aureus [8] = assay: Antibacterial activity against oxacillin-resistant Staphylococcus aureus; format: functional; how it was run: as §1
Staphylococcus aureus [9] = assay: Antibacterial activity against vancomycin-intermediate Staphylococcus aureus; format: functional; how it was run: as §1
[10] = tested on: Staphylococcus epidermidis; assay: Antibacterial activity against oxacillin-susceptible Staphylococcus epidermidis; format: functional; how it was run: as §4
[11] = tested on: Staphylococcus epidermidis; assay: Antibacterial activity against oxacillin-resistant Staphylococcus epidermidis; format: functional; how it was run: as §1
[12] = tested on: Staphylococcus haemolyticus; assay: Antibacterial activity against Staphylococcus haemolyticus; format: functional; how it was run: as §2
Alloiococcus otitis = assay: Antibacterial activity against Alloiococcus otitidis; format: functional
How it was run: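 MIC by broth microdilution following CLSI guidelines, in cation-adjusted Mueller-Hinton broth with 3% lysed horse blood. Incubated at 35°C and read after 48 h. Reported as MIC range, MIC50 and MIC90.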

Streptococcus agalactiae = assay: Antibacterial activity against Streptococcus agalactiae; format: functional; how it was run: as §2
Streptococcus pneumoniae [13] = assay: Antibacterial activity against penicillin-susceptible Streptococcus pneumoniae; format: functional; how it was run: as §1
Streptococcus pneumoniae [14] = assay: Antibacterial activity against penicillin-intermediate resistant Streptococcus pneumoniae; format: functional; how it was run: as §1
Streptococcus pneumoniae [15] = assay: Antibacterial activity against levofloxacin-resistant Streptococcus pneumoniae; format: functional; how it was run: as §1
Prevotella buccae = assay: Antibacterial activity against Prevotella buccae; format: functional; details: Segatella buccae; how it was run: as §5
Prevotella corporis = assay: Antibacterial activity against Prevotella corporis; format: functional; how it was run: as §5
[16] = tested on: Prevotella melaninogenica; assay: Antibacterial activity against Prevotella melaninogenica; format: functional; how it was run: as §5
Hoylesella oralis = assay: Antibacterial activity against Prevotella oralis; format: functional; how it was run: as §5
Neisseria meningitidis = assay: Antibacterial activity against Neisseria meningitidis; format: functional
How it was run: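 MIC by broth microdilution in gonococcal broth, incubated at 35°C in 5% CO2. Reported as MIC range, MIC50 and MIC90.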

Streptococcus salivarius = assay: Antibacterial activity against Streptococcus salivarius; format: functional; how it was run: as §6
Streptococcus mitis = assay: Antibacterial activity against Streptococcus mitis; format: functional; how it was run: as §6
Salmonella enteritidis = assay: Antibacterial activity against Salmonella enterica serovar Enteritidis; format: functional, Salmonella enterica subsp. enterica serovar Enteritidis; how it was run: as §3

Cc1c(N2CC[C@@H]([C@H](C)N)C2)c(F)cc2c(=O)n(N)c(=O)n(C3CC3)c12
MIC50 (Enterococcus faecium): 1 µg/mL (≈ 2.77 µM)
MIC90 (Enterococcus faecium): 2 µg/mL (≈ 5.53 µM)
MIC50 [1]: 0.25 µg/mL (≈ 0.692 µM)
MIC90 [1]: 0.25 µg/mL (≈ 0.692 µM)
MIC50 (Listeria monocytogenes): 0.125 µg/mL (≈ 0.346 µM)
MIC90 (Listeria monocytogenes): 0.25 µg/mL (≈ 0.692 µM)
MIC50 (Corynebacterium sp.): 0.25 µg/mL (≈ 0.692 µM)
MIC90 (Corynebacterium sp.): 0.25 µg/mL (≈ 0.692 µM)
MIC50 (Haemophilus influenzae): 0.125 µg/mL (≈ 0.346 µM)
MIC90 (Haemophilus influenzae): 0.25 µg/mL (≈ 0.692 µM)
MIC50 (Legionella pneumophila): 0.25 µg/mL (≈ 0.692 µM)
MIC90 (Legionella pneumophila): 0.25 µg/mL (≈ 0.692 µM)
MIC50 (Moraxella catarrhalis): 0.25 µg/mL (≈ 0.692 µM)
MIC90 (Moraxella catarrhalis): 0.5 µg/mL (≈ 1.38 µM)
MIC50 (Citrobacter koseri): 1 µg/mL (≈ 2.77 µM)
MIC90 (Citrobacter koseri): 4 µg/mL (≈ 11.1 µM)
MIC50 (Klebsiella oxytoca): 1 µg/mL (≈ 2.77 µM)
MIC90 (Klebsiella oxytoca): 2 µg/mL (≈ 5.53 µM)
MIC50 (Klebsiella pneumoniae [2]): 2 µg/mL (≈ 5.53 µM)
MIC90 (Klebsiella pneumoniae [2]): 4 µg/mL (≈ 11.1 µM)
MIC50 (Klebsiella pneumoniae [3]): 2 µg/mL (≈ 5.53 µM)
MIC90 (Klebsiella pneumoniae [3]): 8 µg/mL (≈ 22.1 µM)
MIC50 (Morganella morganii): 2 µg/mL (≈ 5.53 µM)
MIC90 (Morganella morganii): 8 µg/mL (≈ 22.1 µM)
MIC50 (Proteus mirabilis): 1 µg/mL (≈ 2.77 µM)
MIC90 (Proteus mirabilis): 2 µg/mL (≈ 5.53 µM)
MIC50 (Salmonella typhimurium): 0.5 µg/mL (≈ 1.38 µM)
MIC90 (Salmonella typhimurium): 1 µg/mL (≈ 2.77 µM)
MIC50 (Shigella dysenteriae): 0.5 µg/mL (≈ 1.38 µM)
MIC90 (Shigella dysenteriae): 1 µg/mL (≈ 2.77 µM)
MIC50 (Serratia marcescens): 2 µg/mL (≈ 5.53 µM)
MIC90 (Serratia marcescens): 16 µg/mL (≈ 44.3 µM)
MIC50 (Acinetobacter sp.): 1 µg/mL (≈ 2.77 µM)
MIC90 (Acinetobacter sp.): 8 µg/mL (≈ 22.1 µM)
MIC50 (Pseudomonas aeruginosa): 4 µg/mL (≈ 11.1 µM)
MIC90 (Pseudomonas aeruginosa): 32 µg/mL (≈ 88.5 µM)
MIC (Actinomyces sp.): 0.5 µg/mL (≈ 1.38 µM)
MIC (Fusobacterium sp.): 0.06 µg/mL (≈ 0.166 µM)
MIC [4]: 0.03 µg/mL (≈ 0.083 µM)
MIC50 (Streptococcus pyogenes): 0.03 µg/mL (≈ 0.083 µM)
MIC90 (Streptococcus pyogenes): 0.03 µg/mL (≈ 0.083 µM)
MIC [5]: 0.06 µg/mL (≈ 0.166 µM)
MIC50 (Clostridioides difficile): 0.5 µg/mL (≈ 1.38 µM)
MIC90 (Clostridioides difficile): 2 µg/mL (≈ 5.53 µM)
MIC50 [6]: 4 µg/mL (≈ 11.1 µM)
MIC90 [6]: 16 µg/mL (≈ 44.3 µM)
MIC50 (Bacteroides fragilis): 2 µg/mL (≈ 5.53 µM)
MIC90 (Bacteroides fragilis): 4 µg/mL (≈ 11.1 µM)
MIC50 (Bacteroides ovatus): 4 µg/mL (≈ 11.1 µM)
MIC90 (Bacteroides ovatus): 16 µg/mL (≈ 44.3 µM)
MIC50 (Staphylococcus aureus [7]): 0.125 µg/mL (≈ 0.346 µM)
MIC90 (Staphylococcus aureus [7]): 0.125 µg/mL (≈ 0.346 µM)
MIC50 (Staphylococcus aureus [8]): 0.125 µg/mL (≈ 0.346 µM)
MIC90 (Staphylococcus aureus [8]): 0.25 µg/mL (≈ 0.692 µM)
MIC (Staphylococcus aureus [9]): 0.125 µg/mL (≈ 0.346 µM)
MIC [10]: 0.06 µg/mL (≈ 0.166 µM)
MIC50 [11]: 0.125 µg/mL (≈ 0.346 µM)
MIC90 [11]: 0.125 µg/mL (≈ 0.346 µM)
MIC50 [12]: 0.125 µg/mL (≈ 0.346 µM)
MIC90 [12]: 0.5 µg/mL (≈ 1.38 µM)
MIC50 (Alloiococcus otitis): 0.004 µg/mL (≈ 0.0111 µM)
MIC90 (Alloiococcus otitis): 0.008 µg/mL (≈ 0.0221 µM)
MIC50 (Streptococcus agalactiae): 0.03 µg/mL (≈ 0.083 µM)
MIC90 (Streptococcus agalactiae): 0.03 µg/mL (≈ 0.083 µM)
MIC50 (Streptococcus pneumoniae [13]): 0.03 µg/mL (≈ 0.083 µM)
MIC90 (Streptococcus pneumoniae [13]): 0.03 µg/mL (≈ 0.083 µM)
MIC50 (Streptococcus pneumoniae [14]): 0.03 µg/mL (≈ 0.083 µM)
MIC90 (Streptococcus pneumoniae [14]): 0.06 µg/mL (≈ 0.166 µM)
MIC50 (Streptococcus pneumoniae [15]): 0.03 µg/mL (≈ 0.083 µM)
MIC90 (Streptococcus pneumoniae [15]): 0.06 µg/mL (≈ 0.166 µM)
MIC50 (Prevotella buccae): 0.25 µg/mL (≈ 0.692 µM)
MIC90 (Prevotella buccae): 1 µg/mL (≈ 2.77 µM)
MIC50 (Prevotella corporis): 0.25 µg/mL (≈ 0.692 µM)
MIC90 (Prevotella corporis): 1 µg/mL (≈ 2.77 µM)
MIC50 [16]: 0.25 µg/mL (≈ 0.692 µM)
MIC90 [16]: 1 µg/mL (≈ 2.77 µM)
MIC50 (Hoylesella oralis): 0.25 µg/mL (≈ 0.692 µM)
MIC90 (Hoylesella oralis): 1 µg/mL (≈ 2.77 µM)
MIC50 (Neisseria meningitidis): 0.25 µg/mL (≈ 0.692 µM)
MIC90 (Neisseria meningitidis): 0.5 µg/mL (≈ 1.38 µM)
MIC50 (Streptococcus salivarius): 0.03 µg/mL (≈ 0.083 µM)
MIC90 (Streptococcus salivarius): 0.03 µg/mL (≈ 0.083 µM)
MIC50 (Streptococcus mitis): 0.03 µg/mL (≈ 0.083 µM)
MIC90 (Streptococcus mitis): 0.03 µg/mL (≈ 0.083 µM)
MIC50 (Salmonella enteritidis): 0.5 µg/mL (≈ 1.38 µM)
MIC90 (Salmonella enteritidis): 1 µg/mL (≈ 2.77 µM)
